Bioassay records deposited in PubChem by The Scripps Research Institute Molecular Screening Center.
TAAR1 ag = agonists of human TAAR1. Q96RJ0. actives 0.99% (n = 360,000). CHO RD-HGA16 TAAR1, Fluo-8 calcium fluorescence; vehicle wells 0%, saturating PEA agonist 100%. activation, % at 3 µM. AID 624467;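 active = activation above the mean activation of all test compounds in the run plus 3 SD, cut at about 38% in these data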
Target sequence (Q96RJ0 whole entry, looked up): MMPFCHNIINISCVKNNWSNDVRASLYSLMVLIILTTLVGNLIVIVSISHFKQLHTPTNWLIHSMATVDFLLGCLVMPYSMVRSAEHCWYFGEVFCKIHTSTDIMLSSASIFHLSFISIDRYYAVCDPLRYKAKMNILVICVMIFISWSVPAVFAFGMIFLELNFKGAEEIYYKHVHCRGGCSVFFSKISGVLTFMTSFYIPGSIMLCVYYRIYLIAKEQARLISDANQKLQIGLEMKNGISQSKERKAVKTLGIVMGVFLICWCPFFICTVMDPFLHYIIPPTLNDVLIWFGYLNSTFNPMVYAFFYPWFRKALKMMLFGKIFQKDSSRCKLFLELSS
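Test system: RD-HGA16 (CHO) cells co-expressing Gα16 and hTAAR1 | Doses: Single dose, 3 µM | Schedule: 17-24 h seeding, 75 min 37 °C dye, 30 min RT | Evaluation: % activation from peak over basal fluorescence ratio, DMSO-to-PEA scaled | Technique: Kinetic Fluo-8 calcium fluorescence | Benchmarks: Low control DMSO, high control PEA (EC100)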
core dimer inh = blocks dimerization of HCV core protein | TR-FRET GST/Flag-core106 dimerization, 1536-well | inhibition, % at 5 µM | actives 0.33% (n = 300,000);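 active = inhibition above the mean of all tested compounds plus 3 SD, set per screening campaign, cut at about 45% in these data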
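System: GST/Flag-tagged HCV core106 proteins. Incubation: compound-protein-antibody incubation 4 h at 22.5 °C. Technique: HTRF with 340 nm excitation, 617/671 nm emission. Medium: KF-containing HEPES buffer, pH 7.45, DTT, CHAPS, BSA. Read-out: inhibition (%) from 671 over 617 nm ratio. Also added: Eu(K)-anti-GST 90 ng/mL plus XL665-anti-Flag 1 µg/mL.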
TAAR1 antagonist = human TAAR1 antagonism | Q96RJ0 | CHO RD-HGA16 TAAR1, Fluo-8 calcium fluorescence, antagonist | inhibition, % at 3 µM | actives 1.5% (n = 360,000) | AID 624466;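 active = inhibition above a per-plate cutoff, the mean inhibition of test compounds on that plate plus 3 SD, cut at about 49% in these data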;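 also: 0% = DMSO plus EC80 beta-PEA response and 100% = DMSO alone without agonist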
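Test system: RD-HGA16 CHO cells with stable hTAAR1 and Gα16 / Probe or stimulus: EC80 β-phenethylamine stimulus / Times: seeding 17-24 h prior, 75-min 37 °C, 30-min RT dye loading / Detection: Fluo-8 calcium-sensitive fluorescence / Read-out basis: % inhibition scaled between DMSO and EC80 PEA controls / Repeats: singlicate, one well per test compound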
rCAG binder = binds r(CAG) RNA repeats; r(CAG) RNA repeat, TO-PRO-1 dye displacement fluorescence; inhibition, % at 3 µM; actives 1.3% (n = 370,000); AID 651821;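 active = inhibition above the plate cutoff, the mean of all test compounds on that plate plus 3 SD, cut at about 35% in these data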;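 also: 0% = DMSO alone and 100% = 100 µM mitoxantrone as full dye displacement; higher means more dye released from RNA so lower well fluorescence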
NS3 helicase inh = inhibitors of Hepatitis C virus NS3 helicase; NS3 helicase DNA unwinding, Cy5 molecular beacon fluorescence; actives 0.56% (n = 290,000); AID 1800; inhibition, % at 10.9 µM;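 active = inhibition above the mean of all tested compounds plus 3 SD, set per campaign, cut at about 35% in these data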;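 also: 0% = DMSO wells and 100% = thioflavine S control wells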
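Assay system – hepatitis C virus NS3 helicase domain fragment enzyme · Buffer or medium – MOPS pH 6.5, MgCl2, DTT, Tween20, BSA · Reagent – Cy5/quencher beacon DNA duplex and ATP to start · Compound – single 10.9 µM dose · Timing – 1 h at 25 °C · Technique – Cy5 beacon fluorescence read at start and 1 h · Measure – % inhibition of unwinding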
NS3 helicase cf = HCV NS3 helicase inhibition, confirmation assay | NS3 helicase DNA unwinding, Cy5 molecular beacon fluorescence | actives 31% (n = 1,600) | shares compounds with NS3 helicase inh | inhibition, % at 10.9 µM;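 active = inhibition above the mean of all tested compounds plus 3 SD, cutoff set per campaign, cut at about 36% in these data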
FID counter trip = counter-screen for HCV NS3 helicase inhibitors: DNA intercalator displacement; DNA fluorescent intercalator displacement, fluorescence; inhibition, % at 7.9 µM; shares compounds with NS3 helicase inh; actives 4% (n = 1,600); in the data active = inhibition above about 37%;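 also: 0% = vehicle and 100% = reference compound; higher means more displacement of ethidium bromide from the DNA hairpin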
FID counter DR = displaces fluorescent intercalator from DNA, HCV helicase counter-screen; shares compounds with NS3 helicase inh; AID 2172; fluorescent intercalator displacement from DNA, fluorescence; IC50, µM; 120 tested, under 10 active; call rule not given here
Active calls of the source: *; . = no result given. Shown are actives, neighbours in structure and some others; about 3.7% of the full set was active somewhere.

SMILES | TAAR1 ag | core dimer inh | TAAR1 antagonist | rCAG binder | NS3 helicase inh | NS3 helicase cf | FID counter trip | others
COc1ccc(CCN(Cc2cccs2)S(=O)(=O)c2ccc(F)cc2)cc1OC | . | . | . | 3 | . | . | .
Cc1cc(NC(=O)CC(C)C)c(=O)n(Cc2cccc(F)c2)c1 | 1 | -11 | -6 | 0 | 39* | -11 | 2
COc1ccc(Sc2ccc(/C=C3\C(=O)NN(c4ccccc4)C3=O)o2)cc1 | 2 | 24 | 1 | 26 | 47* | 60* | 17
COC(=O)[C@H](C(C)C)N1Cc2nnn(Cc3ccccc3)c2-c2ccccc2S1(=O)=O | . | . | . | -2 | . | . | .
O=C(Nc1nc(-c2ccccc2)cs1)C1COc2ccccc2O1 (configuration not stated) | -3 | 8 | 9 | 4 | -1 | . | .
COC(=O)[C@]12C[C@H](CC(=O)NCc3ccccc3)C(=O)N(CCc3ccc(OC)c(OC)c3)C1=C[C@H](C(C)C)O[C@@H]2C1CC1 | . | . | . | 3 | . | . | .
Cc1c2c(=O)n(-c3nc4ccccc4s3)nc-2cc(O)n1Cc1ccccc1 | . | . | . | . | 48* | 47* | 12
CCOC(=O)C(C(C)=O)c1c(Br)c(O)c(O)c2c(C(=O)c3ccc(C)cc3)coc12 (configuration not stated) | 28 | 40 | 31 | 19 | 38* | -3 | 16
NNC(=O)c1oc2nc(-c3ccco3)cc(-c3ccco3)c2c1N | 8 | 3 | 24 | 16 | 51* | 3 | -26
O=C(CN1CCN(c2nc(-c3ccccc3)cs2)CC1)Nc1ccc(F)cc1F | . | . | . | 2 | . | . | .
CC(C)(C)C(=O)NC1CCCCN(Cc2cccc(Cl)c2)C1=O (configuration not stated) | . | . | . | 0 | . | . | .
O=C(CNc1ccc(Br)cc1)Nc1ccc(S(=O)(=O)N2CCCCC2)cc1 | 23 | . | 15 | 10 | . | . | .
CCOc1ccccc1N1C(=O)CC(Nc2ccc(N3CCOCC3)cc2)C1=O (configuration not stated) | 3 | 4 | -5 | 13 | 42* | 1 | -11
C[C@@H]1CN(C(=O)OC(C)(C)C)CCN1c1ccc(N2CCS(=O)(=O)CC2)c(C#N)c1 | 12 | . | 16 | 3 | . | . | .
CCN(CC)C(=O)CC[C@H]1CC[C@]2(CCCN(S(C)(=O)=O)C2)O1 | . | . | . | 2 | . | . | .
O=C(Nc1ccccc1)C1=C(O)CC(c2ccoc2)CC1=Nc1ccccc1 (configuration not stated) | 3 | 18 | 0 | 14 | 41* | -7 | 10
COc1ccc(NC(=O)CC2C(=O)N(c3ccc(OC)cc3)C(=O)N2C(C)C)cc1 (configuration not stated) | 2 | 3 | 7 | -2 | 46* | -10 | -5
Cc1ccccc1NC(=O)c1ccc(C)c(S(=O)(=O)Nc2ccccn2)c1 | 6 | -3 | -9 | 1 | 4 | . | .
CCOc1ccc(/C=c2\sc3nc(-c4ccco4)nn3c2=O)cc1OCC | 13 | 70* | -12 | 27 | 38* | 47* | -27 | FID counter DR=>79
Cc1ccc2c(c1)NC(C(C)(C)C)CO2 (configuration not stated) | 13 | -3 | 1 | 5 | 85* | -2 | 15
CCCCCCCCN1C(=O)[C@@H](CC(=O)NCC23CC4CC(CC(C4)C2)C3)C[C@@]2(C(=O)OC)C1=C[C@H](COCc1ccccc1)O[C@@H]2C | . | . | . | 11 | . | . | .
CN(Cc1ccccc1)C(=O)c1cccc(NC(=O)Cc2ccc([N+](=O)[O-])cc2)c1 | 13 | . | 36 | 2 | . | . | .
NS(=O)(=O)c1cccc(C(=O)NC2CCSc3ccccc32)c1 (configuration not stated) | -1 | -12 | -5 | 4 | 7 | . | .
C=CCN1C(=O)[C@H](CC(=O)NCc2ccc(C)o2)[C@@]2(C(=O)OCC)CCCC=C12 | . | . | . | 2 | . | . | .
N#Cc1c(C(F)(F)F)cc(-c2ccco2)nc1SCc1ccncc1 | 1 | 6 | 11 | 6 | 44* | -9 | 4
SMILES | TAAR1 ag | core dimer inh | TAAR1 antagonist | rCAG binder | NS3 helicase inh | NS3 helicase cf | FID counter trip | others
O=C(O)C1Nc2c(O)cccc2C2C=CCC12 (configuration not stated) | 1 | 50* | -9 | 82* | 58* | 110* | 14 | FID counter DR=>79
C(=Nc1cccc2c(N=Cc3ccco3)cccc12)c1ccco1 | . | -16 | . | . | 37* | -15 | 20
Cc1ccc(Nc2cc(C)nn2-c2nc(C)cc(=O)[nH]2)cc1 | . | -4 | . | . | 39* | -3 | -30
CC1CCC2C(C1)OS(=O)(=O)NC2(C)C (configuration not stated) | . | -5 | . | . | 41* | 1 | -2
O=C(c1ccc2nc(-c3ccco3)c(-c3ccco3)nc2c1)N1CCN(c2ccccc2)CC1 | 14 | 25 | 22 | 23 | 41* | 65* | -15 | FID counter DR=>79
CCc1nc2c(sc3nc4c(cc32)COC(C)(C)C4)c(=O)n1Cc1ccco1 | 3 | 9 | -2 | 6 | 40* | -16 | -14
O=C(Cn1cnc2sc(-c3ccccc3)cc2c1=O)NCc1ccccc1 | 2 | 4 | -22 | 6 | 1 | . | .
CC1(C)Cc2c(c(-c3ccco3)nc3sc4c(NCCCO)ncnc4c23)CO1 | 3 | 2 | -19 | 12 | 60* | -21 | -18
CCOc1ccc(-n2c(COc3ccccc3)nnc2SCc2nc3ccccc3[nH]2)cc1 | . | . | . | 1 | . | . | .
COc1cccc(NC(=S)Nc2cccc3ccccc23)c1 | -1 | 9 | -3 | 16 | 49* | 2 | -6
Cc1ccccc1NC(=O)CSc1nnc(-c2ccco2)c(-c2ccco2)n1 | . | 45 | . | . | 41* | 51* | -8 | FID counter DR=>79
CCc1cc2cc(C)ccc2nc1SCC(=O)NC1CCCC1 | 15 | 1 | 5 | -6 | 55* | 1 | -14
CCOC(=O)CN1C(=O)S/C(=C/c2ccc(OCc3ccc(C(=O)O)cc3)cc2)C1=O | 7 | 8 | -14 | 5 | 42* | 32 | -8
CN(CCc1ccccn1)C(=O)c1ccc2c(c1)ncn2C1CCCCC1 | . | . | . | -2 | . | . | .
COc1ccccc1-c1cccc2c3c([nH]c12)[C@@H]1C[C@H]2[C@@H](C(=O)N1CC3)[C@H](C)ON2C | 5 | . | -2 | 5 | . | . | .
Cc1cc(C)n(C(C)CC(=O)N2CCc3ccccc32)n1 (configuration not stated) | 0 | -8 | -13 | -1 | 2 | . | .
